We go through one substance from paper PMC9322450 (Angewandte Chemie (International ed. in English), 2022).

Data set [1] is classed as in vitro ADME, mouse. In short, it runs like this:
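Mouse epidermis punches (C57BL/6-type, ≈6 mm diameter, 1 mm thick) incubated with test compound at 4.85 μM in PBS for 24 h. Supernatant sampled over time, diluted 100-fold, added to a group-I S. aureus agr YFP reporter strain making native AIP. Fluorescence normalized to vehicle (100%) and media (0%) controls, n=3 independent experiments; remaining active compound estimated from an earlier dose-response curve.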

The test system of the next data set is S. aureus. The experiment in a line: murine open-wound model of S. aureus infection. The note with it: even at relatively high concentrations (e.g. 10 μM). It counts as in vivo, mouse.

For the substance AIP-III D4A, in data set [1] (after 24 h with mouse tissue in PBS, start 4.85 μM), the “loss of active compound” value is ~ 95%. Further, the “loss of inhibitory activity in the absence of mouse tissue” value in data set [1] (control without tissue, 24 hr) was “no loss of inhibitory activity”. Further, in data set [1] (tissue sample heat treated at 80 °C for 15 min before addition of compound), the “loss of activity with heat-treated tissue” value was “loss of activity could be prevented”. For the same substance, in the data set on S. aureus, the “benefit on wound healing” value is on record as “only a limited benefit on wound healing”.
